Source: ChEMBL document CHEMBL1147340, “1H- and 13C-nmr assignments of phyllanthin and hypophyllanthin: lignans that enhance cytotoxic responses with cultured multidrug-resistant cells” (J Nat Prod, 1993)
Values after ≈ are worked out from the molar mass of the structure shown.

Key:
[1] = tested on: ZR-75-1; assay: Cytotoxicity against human ZR-75-1 cells after 2 to 4 days by SRB assay; assay type: functional; settings: read-out: ED50 (the source's name)
Outline: (§1)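 Test compounds in 10% DMSO added to cell suspensions and incubated 2–4 days at 37° (100% humidity, 5% CO2). Cells fixed with cold 50% TCA for 1 h at 4°, stained with sulforhodamine B, washed with 1% HOAc and solubilized in 10 mM Tris base. OD read at 515 nm; percent growth calculated relative to controls. Top concentration tested 20 μg/ml.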

[2] = tested on: A-431; assay: Cytotoxicity against human A431 cells after 2 to 4 days by SRB assay; assay type: functional; settings: read-out: ED50 (the source's name); outline: as §1
[3] = tested on: Col2; assay: Cytotoxicity against human Col2 cells after 2 to 4 days by SRB assay; assay type: functional; settings: read-out: ED50 (the source's name); outline: as §1
[4] = Cytotoxicity against multidrug-resistant human KBV1 cells after 2 to 4 days by SRB assay in absence of vinblastine; assay type: functional; settings: KB-V1, read-out: ED50 (the source's name)
Outline: (§2)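 SRB growth assay on KB-V1 cells (compounds in 10% DMSO, 2–4 days at 37°, 5% CO2, TCA fixation, OD 515 nm, percent growth versus controls). Cells were given a range of compound concentrations, either alone or together with 1 μg/ml vinblastine.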

[5] = (§3) Displacement of [3H]vinblastine from p-glycoprotein in multidrug-resistant human KBV1 cell membrane vesicles by liquid scintillation counting; assay type: cell membranes
Outline: (§4)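 Membrane vesicles were made from KB-V1 cells by homogenization, a 35% sucrose cushion and 100,000 × g pelleting. Incubated 20 min at room temperature, then filtered onto BSA-prewashed glass fiber. Nonspecific binding taken with 1 mM unlabeled vinblastine. Read by scintillation counting and expressed as percent.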

[6] = Cytotoxicity against drug-sensitive human KB3 cells after 2 to 4 days by SRB assay; assay type: functional; settings: read-out: ED50 (the source's name); outline: as §1
[7] = tested on: LNCaP; assay: Cytotoxicity against human LNCAP cells after 2 to 4 days by SRB assay; assay type: functional; settings: read-out: ED50 (the source's name); outline: as §1
[8] = Cytotoxicity against human BCA1 cells after 2 to 4 days by SRB assay; assay type: functional; settings: read-out: ED50 (the source's name); outline: as §1
[9] = tested on: P388; assay: Cytotoxicity against mouse P388 cells after 2 to 4 days by SRB assay; assay type: functional; settings: read-out: ED50 (the source's name); outline: as §1
[10] = Cytotoxicity against multidrug-resistant human KBV1 cells after 2 to 4 days by SRB assay in presence of vinblastine; assay type: functional; settings: KB-V1, read-out: ED50 (the source's name); outline: as §2
[11] = tested on: SK-MEL-2; assay: Cytotoxicity against human SK-MEL-2 cells after 2 to 4 days by SRB assay; assay type: functional; settings: read-out: ED50 (the source's name); outline: as §1
[12] = Cytotoxicity against human LUC1 cells after 2 to 4 days by SRB assay; assay type: functional; settings: read-out: ED50 (the source's name); outline: as §1
[13] = tested on: KBV1; assay: as §3; assay type: cell membranes; outline: as §4
[14] = Cytotoxicity against multidrug-resistant human KBV1 cells at 1 ug/mL after 2 to 4 days by SRB assay in presence of vinblastine; assay type: functional; settings: KB-V1, read-out: ED50 (the source's name)

| SMILES | EC50 [1] | EC50 [2] | EC50 [3] | EC50 [4] | IC50 [5] | EC50 [6] | EC50 [7] | EC50 [8] | EC50 [9] | EC50 [10] | EC50 [11] | EC50 [12] | ED50 [13] | EC50 [14] |
| --- | --- | --- | --- | --- | --- | --- | --- | --- | --- | --- | --- | --- | --- | --- |
| COC[C@@H]1Cc2cc(OC)c3c(c2[C@H](c2ccc(OC)c(OC)c2)[C@H]1COC)OCO3 [HYPOPHYLLANTHIN] | > 20 µg/mL | > 20 µg/mL | > 20 µg/mL | > 20 µg/mL | > 160 µg/mL | > 20 µg/mL | > 20 µg/mL | > 20 µg/mL | > 20 µg/mL | 3.8 µg/mL | > 20 µg/mL | > 20 µg/mL | – | – |
| COC[C@H](Cc1ccc(OC)c(OC)c1)[C@H](COC)Cc1ccc(OC)c(OC)c1 [PHYLLANTHIN] | > 20 µg/mL | > 20 µg/mL | > 20 µg/mL | 9 µg/mL (≈ 21.5 µM) | 28 µg/mL (≈ 66.9 µM) | > 20 µg/mL | > 20 µg/mL | > 20 µg/mL | > 20 µg/mL | – | > 20 µg/mL | > 20 µg/mL | Dose-dependent effect | 2.1 µg/mL |
